The test system of one series is OVCAR. Description: Antitumor activity against human OVCAR cells by SRB colorimetric assay. In kind it is functional, cell-based. The procedure, abridged:
(§1)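 NCI sulforhodamine B colorimetric growth assay in 96-well plates. Each compound tested at four concentrations in 10-fold dilutions. Doxorubicin as positive control. IC50 taken from concentration–response curves as the concentration giving 50% reduction in cell growth versus untreated control cells.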
(In SRB staining, fixed cells bind dye roughly in proportion to their protein.)

In a further series the test system is HT-29. Description: Antitumor activity against human HT-29 cells by SRB colorimetric assay. In kind it is functional, cell-based. The procedure, abridged:
as §1

The subject of the next series is NCI-H460. Briefly: Antitumor activity against human NCI-H460 cells by SRB colorimetric assay. It is filed as functional, cell-based. The procedure, abridged:
as §1

In series [1] the test system is Mus musculus. Description: Antitumor activity against mouse Ehrlich Ascitic tumor xenografted in BALB/c mouse assessed as reduction of tumor volume in paw at 30 mg/kg, ip administered every 3 days for 15 days measured on day 9 by plethysmograph analysis. It is filed as functional, organism-based. Set-up: dose 30 mg/kg. The method in brief: (§2)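 Ehrlich tumor cells collected from ascitic fluid and counted by Trypan blue exclusion, viability above 90%. Cells diluted in 0.9% PBS to […]. Injected sub-plantar into right hind paw of Balb/C mice (20–35 g), 2.5 × 10⁶ viable cells. Compound given ip every 3 days over 15 days, vehicle 0.9% saline, 5-fluorouracil 10 mg/kg as positive control. Paw volume measured by plethysmometer every 3 days until sacrifice on day 15.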

A further series has as its system K562. Description: Antitumor activity against human K562 cells by SRB colorimetric assay. In kind it is functional, cell-based. The procedure, abridged:
as §1

The next series deals with UACC-62. Briefly: Antitumor activity against human UACC62 cells by SRB colorimetric assay. It is filed as functional, cell-based. The method in brief: as §1
For series [2], the system named is Mus musculus. Briefly: Antitumor activity against mouse Ehrlich Ascitic tumor xenografted in BALB/c mouse assessed as reduction in paw edema at 30 mg/kg, ip administered every 3 days for 15 days measured on day 12 and day 15 by plethysmograph analysis. It is filed as functional, organism-based. Set-up: dose 30 mg/kg. The method in brief: as §2
The nature of series [3]: Antitumor activity against human PCO3 cells by SRB colorimetric assay. It is filed as functional, cell-based. The method in brief: as §1
Series [4] concerns Mus musculus. Description: Acute toxicity in BALB/c mouse at 30 mg/kg, ip. It is filed as organism-based. Set-up: dose 30 mg/kg, route intraperitoneal. The following applies: in vivo.
For series [5], the system named is Mus musculus. Briefly: Antitumor activity against mouse Ehrlich Ascitic tumor xenografted in BALB/c mouse assessed as reduction of tumor volume in paw at 10 mg/kg, ip administered every 3 days for 15 days measured on day 9 by plethysmograph analysis. Also noted: dose 10 mg/kg. In kind it is functional, organism-based.
Series [6] has as its system Mus musculus. Description: Antiinflammatory activity in mouse Ehrlich Ascitic tumor xenografted BALB/c mouse assessed as reduction in paw edema at 30 mg/kg, ip administered every 3 days for 15 days by plethysmograph analysis. In kind it is functional, organism-based. Set-up: dose 30 mg/kg. The method in brief:
as §2

The next series deals with MCF7. Description: Antitumor activity against human MCF7 cells by SRB colorimetric assay. It is filed as functional, cell-based. The procedure, abridged: as §1
For a further series, the system named is 786-0. Description: Antitumor activity against human 786-0 cells by SRB colorimetric assay. In kind it is functional, cell-based. The method in brief: as §1

Consider 1 molecule from ChEMBL document CHEMBL1914299, “Synthesis and antitumor activity of β-carboline 3-(substituted-carbohydrazide) derivatives” (Bioorg Med Chem, 2011).

Active and inactive are the calls of the source. No cut-off for these calls is given here.

What is called IC50 is the concentration needed to halve the response being measured. A higher IC50 goes with weaker potency in that assay. As for `CN(C)c1ccc(/C=N/NC(=O)c2cc3c([nH]c4ccccc43)c(-c3cccc([N+](=O)[O-])c3)n2)cc1`, the half-inhibitory concentration (IC50) with OVCAR worked out at 190 nM; in the series with HT-29, 9800 nM; in the series on NCI-H460, 2110 nM; in the series on K562, 240 nM; with UACC-62 it was 1340 nM; in [3] it was 4180 nM. Moreover, the IC50 came out at 630 nM with MCF7 and 40 nM in the series with 786-0. Besides, the result in the series on Mus musculus [1], with Mus musculus [2], in the series on Mus musculus [5] and with Mus musculus [6] was Active. Further, in the series on Mus musculus [4], the Activity entry is given as “Non-toxic”.
